High-throughput results as filed in PubChem BioAssay.
The sample as a whole holds a higher share of hits than the screen did.
697 NFkB inh – inhibitors of the PMA/ionomycin-induced NF-kB reporter in 697 B cells. 697 B-cell NF-kB luciferase reporter, 16 h. hit rate 0.33% among 330,000. inhibition, % at 4 µM. AID 435022; in the data active = inhibition above about 35%
Jurkat NFkB inh – lowers PMA/ionomycin-induced NF-kB signal in Jurkat cells | PMA/ionomycin-induced NF-kB luciferase reporter, luminescence | inhibition, % at 4 µM | hit rate 0.53% among 330,000 | AID 435003; in the data active = inhibition above about 50%
XBP1 UPR activ – adaptive UPR (XBP1) activation; hit rate 0.33% among 330,000; AID 463104; CHO-XBP1 luciferase reporter, IRE1-XBP1 UPR activation, luminescence; percent of tunicamycin response, DMSO as zero; activation, % at 20 µM;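 active = versus positive control, 20 µM dose yields 30% or more activation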
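Signal: luciferase luminescence; Assay system: CHO-XBP1 luciferase reporter cells; Amount: one thousand reporter cells per well; Dosing: 20 µM single concentration, DMSO 1%; Benchmarks: high control tunicamycin 10 µg/mL final, low control DMSO vehicle only; Schedule: 6 h compound exposure at 37 °C, 5% CO2; Evaluation: percent activation relative to tunicamycin reference.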
CHOP inhibitor – inhibitors of CHOP induction in ER stress response; CHO-K1 CHOP-promoter luciferase, tunicamycin-induced, 15-18 h; inhibition, % at 10 µM; hit rate 3.8% among 220,000;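 active = compounds that reduced the stress-induced luciferase reporter signal by more than about 70% of percent inhibition, limit read from the data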
UPR CHOP act – apoptotic UPR (CHOP) activation; activation, % at 10 µM; CHO-CHOP luciferase reporter, luminescence; percent of tunicamycin response over DMSO baseline; hit rate 0.34% among 330,000;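 active = at 10 µM dose, activation of 40% or more, normalized to positive control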
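Assay system: CHO-CHOP cells, stable luciferase reporter of PERK-eIF2a-CHOP signalling / Buffer or medium: F12 plus 10% serum / Compound dosing: one dose, 10 µM in 0.5% DMSO / Times: 6 h compound treatment, 37 °C / Technique: luciferase luminescence / Read-out: % reporter activation, DMSO baseline versus tunicamycin full activation / Benchmarks: tunicamycin and DMSO controls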
CHOP inh conf – confirmation of CHOP induction inhibitors | CHO-CHOP promoter luciferase reporter, tunicamycin-induced, luminescence | hit rate 45% among 2,100 | inhibition, % at 10 µM | shares compounds with CHOP inhibitor;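 active = mean of three repeat readings of reporter signal inhibition above a set limit, cut at about 70% in these data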
Each line names hits and unclear results; the compound was inactive in the other large screens (follow-up assays come after a bar, where shown).

N#CC(c1ccccc1O)N1N=C(c2ccccc2)CC1c1ccccc1 (configuration not stated)	CHOP inhibitor 97 | CHOP inh conf inactive
O=C1c2ccccc2[C@@H]2C[C@H](NC34CC5CC(CC(C5)C3)C4)[C@@H](O)CCN12	none (no result: Jurkat NFkB inh, CHOP inhibitor)
COc1ccccc1C(C)NC(=O)c1ccccc1SCC(=O)N1CCCC1 (configuration not stated)	none (no result: CHOP inhibitor)
CCCCC1=CC2=C(c3ccco3)C(=O)C(C)(OC(=O)c3ccc(OC)cc3)C(=O)C2=CN1C1CCCCC1 (configuration not stated)	CHOP inhibitor 101 | CHOP inh conf inactive
COc1cc(-c2nc(CN(C)C(C)c3ccncn3)c(C)o2)ccc1F (configuration not stated)	none
CCC(=O)Nc1cccc(-c2nc3ccc(C)cc3o2)c1	none (no result: CHOP inhibitor)
Cc1cc2c3c(c1)C(C)(c1ccccc1)CC(C)(C)N3C(=O)C21C(C#N)=C(N)OC2=C1C(=O)CC(C)(C)C2 (configuration not stated)	CHOP inhibitor 107 | CHOP inh conf 97
Cc1ccc(C2CC2c2n[nH]c(=S)n2-c2ccc(Cl)cc2)cc1 (configuration not stated)	CHOP inhibitor 106 | CHOP inh conf inactive
COc1ccccc1NCC(=O)N/N=C(\C)c1ccc(Br)s1	CHOP inhibitor 98 | CHOP inh conf inactive
CN(C)S(=O)(=O)c1ccc(F)c(C(=O)Nc2ccccc2C(=O)NC2CC2)c1	none (no result: CHOP inhibitor)
NC(N)=N/N=C/c1ccc(OCc2ccc(Cl)cc2)cc1	CHOP inhibitor 107 | CHOP inh conf inactive
O=C(CNS(=O)(=O)c1cccc(Cl)c1)OCc1csc(-c2ccccc2)n1	CHOP inhibitor 89.8
CC(=O)N1CC=C2C(C#N)=C(N)C(C#N)(C#N)C(CCc3ccccc3)C2C1 (configuration not stated)	CHOP inhibitor 73
O=C1CC(c2cc(-c3ccccc3)no2)C1	none (no result: CHOP inhibitor)
Cc1cc(C)n(CC(=O)NCc2cc(-c3nn(C)c(=O)c4ccccc34)ccc2C)n1	none
CCCCC1=CC2=C(c3ccco3)C(=O)C(C)(OC(=O)c3ccc(OC)cc3)C(=O)C2=CN1Cc1ccc2c(c1)OCO2 (configuration not stated)	CHOP inhibitor 102 | CHOP inh conf inactive
Cc1ccc(-c2nc(N)sc2-c2ccc(C)cc2)cc1	CHOP inhibitor 97 (no result: 697 NFkB inh, Jurkat NFkB inh, XBP1 UPR activ, UPR CHOP act) | CHOP inh conf 114
O=C(O)c1ccc(OCc2cn3ccccc3n2)cc1	none
CC(C)CC(=O)N1CCN(Cc2ccccc2[N+](=O)[O-])CC1	none
COc1ccc(C(=O)/C=C/C(=O)N(CC(=O)NC2CCCCC2)Cc2ccc(F)cc2)c(O)c1	CHOP inhibitor 108 (no result: 697 NFkB inh, Jurkat NFkB inh, XBP1 UPR activ, UPR CHOP act) | CHOP inh conf 140
CCOC(=O)C1=C(C)N=c2s/c(=C\c3cccc(OCC(=O)O)c3)c(=O)n2C1c1ccccc1OC (configuration not stated)	none (no result: CHOP inhibitor)
COCC(C)NC(=O)CCS(=O)(=O)c1nc(-c2ccc(OC)cc2)cc(C(F)(F)F)n1 (configuration not stated)	none
O=c1cc(Nc2ccc3c(c2)OCO3)[nH]c(=O)n1-c1ccc(Br)cc1	CHOP inhibitor 77
CCOc1ccc(NC(=O)c2ccc(F)c(S(=O)(=O)N3CCN(c4ccccn4)CC3)c2)cc1	none
COc1cc(/C=N/N2CCN(Cc3ccc(C)cc3)CC2)cc(OC)c1O	none (no result: CHOP inhibitor)
CCCCCCn1c(CN2CCN(Cc3ccccc3)CC2)nc2c1c(=O)n(C)c(=O)n2C	CHOP inhibitor 100 | CHOP inh conf 120
CCCCSc1nnc(-c2ccccc2)c2ccccc12	CHOP inhibitor 82.3
Cc1cc(NC(=O)c2cc(-c3ccc(OC(C)C)cc3)nc3ccccc23)no1	none (no result: CHOP inhibitor)
CCOC(=O)COc1ccccc1/C=C\[N+](=O)[O-]	CHOP inhibitor 107 (no result: 697 NFkB inh, Jurkat NFkB inh, XBP1 UPR activ, UPR CHOP act) | CHOP inh conf 86
Nc1c(S(=O)(=O)c2ccccc2)c2nc3ccccc3nc2n1/N=C/c1cccc(O)c1	CHOP inhibitor 103 | CHOP inh conf 72
Cc1ccc(O)c(NC(=O)c2ccc3c(c2)C(=O)N(Cc2cccnc2)C3=O)c1	none (no result: CHOP inhibitor)
CC(=O)c1nn(-c2ccccc2)cc1C(=O)c1cccc(Br)c1	none
Cc1ccc(S(=O)(=O)N2CCN(C(=O)CSc3ncn[nH]3)CC2)cc1	none (no result: CHOP inhibitor)
COc1ccc(CN(C(=O)c2snc(C(N)=O)c2N)C(C(=O)NC2CCCC2)c2ccco2)cc1 (configuration not stated)	none (no result: CHOP inhibitor)
CCOC(=O)[C@H]1[C@H]2COc3ccc(Br)cc3[C@@H]2N2C(=O)CN(Cc3ccc(OC)cc3)C(=O)[C@@]12C	none (no result: CHOP inhibitor)
C=CCNc1ccccc1S(=O)(=O)NCc1ccccc1	none (no result: Jurkat NFkB inh, CHOP inhibitor)
CCCCC1=CC2=C(c3ccco3)C(=O)C(C)(OC(=O)c3ccc(OC)cc3)C(=O)C2=CN1Cc1ccccc1 (configuration not stated)	CHOP inhibitor 105 | CHOP inh conf 73
CCC(C)c1ccccc1NC(=O)Cc1coc2cc3c(cc12)CCC3 (configuration not stated)	none
CCOC(=O)c1c(-c2ccccc2)oc2ccc(O)c(CN3CCOCC3)c12	CHOP inhibitor 109 | CHOP inh conf 96
CN1C(=O)CSC1=NCC12CC3CC(CC(C3)C1)C2	CHOP inhibitor 105 | CHOP inh conf inactive
CC(C)NS(=O)(=O)c1ccc(NC(=O)C(C)OC(=O)CCC(=O)c2cccs2)cc1 (configuration not stated)	none (no result: CHOP inhibitor)
CCOC(=O)c1c(CC(C)C)csc1NC=O	CHOP inhibitor 99 | CHOP inh conf inactive
O=[N+]([O-])c1cc(C(F)(F)F)ccc1NCCCCNS(=O)(=O)c1ccc(Cl)cc1	none
CCOC(=O)c1cc(-c2ccc(N)cc2)sc1N	none
Fc1cccc(-c2nnn3c2nc(Cl)c2ccccc23)c1	CHOP inhibitor 103 (no result: 697 NFkB inh, Jurkat NFkB inh, XBP1 UPR activ, UPR CHOP act) | CHOP inh conf 127
COc1ccc(-c2ccnc(-c3ccc(OCCCF)cc3)n2)cc1	CHOP inhibitor 71.4
CCOc1ccc(OCc2ccc(C(=O)N3N=C(C(F)F)CC3(O)C(F)F)o2)cc1 (configuration not stated)	CHOP inhibitor 98.8 | CHOP inh conf inactive
O=C(N/N=C/C(Br)=C/c1ccccc1)NC1CCCCC1	none
NS(=O)(=O)c1ccc(NC(=O)COC(=O)c2cn(-c3ccccc3)nc2-c2ccccc2)cc1	CHOP inhibitor 97 | CHOP inh conf inactive
COC(=O)CCS(=O)(=O)c1nc(-c2ccccc2)cc(C(F)(F)F)n1	CHOP inhibitor 106 | CHOP inh conf inactive
Cc1cccc(N2CCN(C(=O)CCCCCn3c(=S)[nH]c4ccc(N5CCOCC5)cc4c3=O)CC2)c1C	none (no result: CHOP inhibitor)
O=C(Nc1ccccc1NC(=O)NC1CCCCC1)NC1CCCCC1	CHOP inhibitor 103.6 | CHOP inh conf 114.1
CCCOC(=O)CSc1nnc(-c2ccc(Cl)cc2Cl)o1	CHOP inhibitor 98 | CHOP inh conf inactive
Cc1csc(NC(=O)c2cccc(S(=O)(=O)N3CCN(C)CC3)c2)n1	none
Oc1ccc(/C=N/Nc2nc(-c3ccc(Cl)cc3)cc(C(F)(F)F)n2)cc1	CHOP inhibitor 102 | CHOP inh conf 98
CCOc1cc(/C=C2/C(=O)ON=C2C)ccc1OCc1ccc(F)cc1	CHOP inhibitor 99 | CHOP inh conf 124
CC(OC(=O)c1cccc(S(=O)(=O)N2CCOCC2)c1)C(=O)NC1CCCCC1C (configuration not stated)	none (no result: CHOP inhibitor)
Cc1cc(N=Nc2c(O)c3ccccc3[nH]c2=O)ccc1N=Nc1ccc(C(=O)N(C)C)cc1	CHOP inhibitor 105 | CHOP inh conf inactive
